# Shown are actives, neighbours in structure and some others; about 12% of the full set was active somewhere.
# Lmaj promast: reduces viability of Leishmania major promastigotes | 200,000 tested, 9% active | AID 1063 | inhibition, % at 10 µM | resazurin fluorescence viability; in the data active = inhibition above about 50%;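 also: promastigotes grown with compound for 44 hours at 28 °C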
# ABCB1 block: blocks JC-1 efflux by human ABCB1 transporter. P08183. CCRF-Adr cells, flow cytometry. inhibition, % at 6.6 µM. 190,000 tested, 0.067% active; in the data active = inhibition above about 40%;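 also: 0% = vehicle and 100% = reference inhibitor; higher value means more JC-1 retained so stronger ABCB1 efflux block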
# ABCG2 inh: human ABCG2 inhibition, ABCB1 as counter-screen | Q9UNQ0 | IgMXP3 cells, JC-1 efflux, flow cytometry | inhibition, % at 6.6 µM | 190,000 tested, 0.1% active | AID 1325;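 active = inhibition above 80%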;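 also: 0% = DMSO and 100% = nicardipine control wells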
#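 Incubation: cells with compound and JC-1, 10 min at 25 °C, rotating, no wash / Test system: IgMXP3 (ABCG2) plus far-red-tagged CCRF-Adr (ABCB1) cells / Compound dosing: one concentration, 6.6 µM final / Also added: JC-1 fluorescent substrate / Evaluation: efflux inhibition in percent versus controls / Detection: flow cytometry, 530 nm JC-1 signal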
# RAM network inh: blocks the yeast RAM network; S. cerevisiae dse1pr::URA3 reporter, 5-FOA growth OD615, 2 d; analog-sensitive cbk1-as2 kinase mutant strain; inhibition, % at 50 µM; 190,000 tested, 1.8% active;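 active = inhibition above a set limit, 3 SD over mean compound inhibition, cut at about 8.4% in these data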;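 also: 0% = DMSO-only wells with no growth and 100% = 10 µM 1-NA-PP1 full growth; inhibition rescues growth on 5-FOA so higher OD means more RAM inhibition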
# WT yeast gro inh: growth inhibition of WT yeast, mitochondrial fusion screen | 190,000 tested, 2.1% active | mitochondrial fusion phenotypic screen, WT strain | inhibition, % at 10 µM | AID 1362; in the data active = inhibition above about 58%; tested in S. cerevisiae
# The depositor's hits bear a star; · = not tested or not shown.
SMILES,Lmaj promast,ABCB1 block,ABCG2 inh,RAM network inh,WT yeast gro inh
COC(=O)[C@@H]1CCCN1C(=O)CCc1nnc(CCC2CCCCC2)o1,-2,2,5,2,11
O=C(N/N=C(\c1ccccc1)c1ccccn1)c1cccc([N+](=O)[O-])c1,100*,1,26,0,43
Cc1c(N/C(=N/S(=O)(=O)c2ccc(Cl)cc2)c2ccccc2)c(=O)n(-c2ccccc2)n1C,-6,0,1,0,8
O=S1(=O)CCN2N=C(C34CC5CC(CC(C5)C3)C4)SC2=N1,-1,0,0,2,-3
Cc1cccc(C2=NC(C(F)(F)F)(C(F)(F)F)c3c(n(-c4ccc(F)cc4)c(=O)[nH]c3=O)N2)c1,74*,1,7,5,-1
CCC1Oc2ccc(C)cc2N(CC(=O)N(Cc2ccc(C)o2)C2CCCC2)C1=O (stereo not drawn),21,7,14,7,65*
COc1ccc(NC(=O)CSc2nc(N)c3cc4c(nc3n2)CCCC4)c(OC)c1,3,1,2,2,-2
O=C(Nc1cc(Cl)ccc1Cl)C1CC(=O)N(c2ccccc2)C1 (stereo not drawn),7,1,7,3,-4
CCCCOC(=O)c1nc(Cl)c(Cl)c(N)c1Cl,11,0,24,0,-7
CC(=O)c1sc(N/N=C\c2ccccc2O)nc1C,5,0,0,3,8
CC1Cc2ccccc2N1S(=O)(=O)c1cccc(C(=O)N2CCN(c3ncccn3)CC2)c1 (stereo not drawn),77*,4,7,0,19
N#Cc1nc(-c2cccc(Cl)c2)oc1NCc1cccnc1,100*,0,5,1,10
Cc1cccc(C)c1NC(=O)COC(=O)c1cccnc1,-6,1,4,1,-17
Cc1c(C(=O)O)cccc1-n1c(C)cc(/C=N/NC(=O)c2cc3ccccc3o2)c1C,56*,-2,-10,1,15
CN1CCN(C(=O)NCC23CC4CC(CC(C4)C2)C3)CC1,0,1,1,1,3
Cc1cccc(NC(=S)N2CCN(Cc3ccc4c(c3)OCO4)CC2)c1C,90*,0,-6,1,12
Cc1nc2ccc(N)cc2c(=O)n1Cc1ccc(Cl)cc1,15,0,0,1,17
Cc1cc(C)nc(N2CCC(C(=O)N3CCN(c4cc(Cl)ccc4C)CC3)CC2)n1,0,1,1,0,72*
COc1ccc(CC(=O)NCc2nnc(SCC(=O)Nc3cccc(F)c3)n2C)cc1,10,1,4,2,-13
CCCc1nnc(NC(=O)CCC(=O)N2CCN(C3c4ccccc4-c4ccccc43)CC2)s1,-6,0,0,6,4
Cc1nc2ccc(S(=O)(=O)Nc3ccccc3C)cc2s1,18,0,0,2,0
CC1CCCN(CCC(=O)Nc2ccc3c(c2)CCC3)C1 (stereo not drawn),61*,0,-1,1,2
O=C(Nc1ncc2c(n1)-c1ccccc1OC2)c1ccc(F)cc1,-6,1,3,1,8
CCO[C@H]1OC(C(=O)Nc2ccccc2)=C[C@@H](c2ccc(C(F)(F)F)cc2)[C@@H]1CCCO,38,2,5,9.0*,75*
COc1ccccc1NC(=O)N1CCC(c2nc3ccccc3o2)CC1,-5,1,13,1,6
SMILES,Lmaj promast,ABCB1 block,ABCG2 inh,RAM network inh,WT yeast gro inh
CC(C)(C)c1ccc(C2(C)NC(=O)N(CC(=O)Nc3ccc4c(c3)OCO4)C2=O)cc1 (stereo not drawn),77*,0,1,1,12
O=C(NC(=S)Nc1ccccc1)c1ccc(-c2ccccc2)cc1,45,-1,-5,9.4*,8
COC(=O)c1c(NC(=O)CSc2nc3nc(C)cc(C)n3n2)sc(C)c1C,52*,3,7,4,12
CCCCc1ccc(C2C3=C(CC(C)(C)CC3=O)NC3=C2C(=O)c2ccccc23)cc1 (stereo not drawn),99*,0,2,5,-13
O=C(Nc1ccc(Cl)c(Cl)c1)N1CCSCC1,74*,0,12,0,-9
NNC(=O)c1cnn(-c2ccccc2)c1-n1cccc1,-3,1,2,0,-5
COc1ccc(S(=O)(=O)Nc2cc(OC)c(NC(=O)c3ccco3)cc2OC)cc1,14,1,5,2,0
O=C(c1ccc(S(=O)(=O)c2ccccc2Cl)c([N+](=O)[O-])c1)N1CCN(Cc2ccccc2)CC1,76*,5,3,0,3
CCOc1[nH]n(-c2ccc(Cl)cc2)c(=O)c1C=Nc1ccc(Cl)cc1,-7,0,6,5,5
N#C/C(=C/c1cn[nH]c1-c1ccc(Br)cc1)C(=O)O,0,-1,0,3,-1
O=S(=O)(c1ccc2c(c1)OCCO2)N1CCN(Cc2ccccc2)CC1,5,0,0,0,10
O=C(Cn1nnc2ccccc21)Nc1ccc(Cl)cn1,-1,0,0,3,-9
CC(C)[C@H](Nc1ccc(S(=O)(=O)N2CCOCC2)cc1[N+](=O)[O-])C(=O)OCC(N)=O,51*,0,5,1,-5
O=S(=O)(c1ccc(NC(=S)N2CCN(c3ccccc3F)CC2)cc1)N1CCOCC1,-6,1,10,4,0
CC(C)(C)Nc1nc(NC(C)(C)C)nc(-n2ccnc2)n1,98*,1,4,-1,46
CCOC(=O)C1=C(N)OC2=C(C(=O)CC(C)C2)C1c1cccnc1 (stereo not drawn),70*,0,1,1,5
Cc1cc(=O)n2[nH]c(-c3ccc(C(C)(C)C)cc3)cc2n1,100*,0,2,3,4
CCOC(=O)c1ccc(NC(=O)c2cccc(S(=O)(=O)N3c4ccccc4CC3C)c2)s1 (stereo not drawn),99*,0,-16,3,30
Cn1c(/C=N/c2nc3ccccc3[nH]2)nc2ccccc21,100*,0,1,1,6
CN(C)c1ccc(/C=C/C(=O)c2ccccc2)cc1[N+](=O)[O-],100*,2,24,1,32
CCCCC1(C)Nc2ccccc2-c2nc3ccccc3n21 (stereo not drawn),74*,0,3,1,16
C/C=C(\C)CN1CCN(c2cc(C)ccc2C)CC1,3,2,3,0,59*
COc1ccc(CCNC(=O)C(=O)NCc2cccs2)cc1OC,-3,1,9,1,25
CCOc1cc(Br)c(Br)c(C=Nc2ccc(NC(C)=O)cc2)c1O,68*,-1,-7,-1,-4
N#Cc1c(SCC(=O)Nc2ccccc2)nsc1SCC(=O)Nc1ccccc1,-6,-1,-6,4,-2
